The source made the active and inactive calls. No cut-off for these calls is given here.
Assays:
Enterovirus A71 [1] = assay: microbe, parasite or virus in culture; assay type: functional, organism-based; details: Enterovirus A, Tainin/4643/98, Vero 76, 72 h
RD [2] = assay: Cytotoxicity against human RD cells by microscopic based visual inspection method; assay type: cell-based
in vitro [3] = details: monkey, Vero 76 cells
[4] = Selectivity index, ratio of CC50 for human RD cells to EC50 for Enterovirus D68 US/KY/14-18953 by neutral red uptake assay; assay type: toxicity; details: read-out: Ratio CC50/EC50
Outline: (§1)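 Selectivity index calculated as CC50/EC50, both from the same cell line and the same read-out (visual or neutral red).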

in vitro [5] = details: monkey, Vero 76 cells; remark: listed apart in the source
[6] = Selectivity index, ratio of CC50 for human RD cells to EC50 for Enterovirus D68 US/KY/14-18953 strain; assay type: toxicity
Outline: as §1

enterovirus D68 [7] = assay: Antiviral activity against Enterovirus D68 US/KY/14-18953 infected in RD cells assessed as reduction in virus yield by visual inspection method; assay type: functional, organism-based; details: Enterovirus D, US/KY/14-18953, RD
Outline: (§2)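 Cell-based inhibition of virus replication. Vero 76 cells for Coxsackie B3 and poliovirus 1; RD cells for enterovirus 68. Two read-outs: visual scoring of virus yield reduction and neutral red uptake for cytopathic effect. EC50 is reported, and EC90 for some visual values.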

Vero 76 [8] = assay: (§3) Cytotoxicity against monkey Vero 76 cells by microscopic analysis; assay type: cell-based; details: chlorocebus sabaeus, vero 76
[9] = system: Respiratory syncytial virus; assay: Antiviral activity against Respiratory syncytial virus; assay type: functional, organism-based
Enterovirus A71 [10] = assay: microbe, parasite or virus in culture; assay type: functional, organism-based, Tainin/4643/98, Vero 76; details: Enterovirus A; for EC50: Tainin/4643/98, Vero 76, 72 h
enterovirus D68 [11] = assay: Antiviral activity against Enterovirus D68 US/KY/14-18953 strain infected in RD cells assessed as reduction in virus-induced cytopathic effect by neutral red uptake assay; assay type: functional, organism-based; details: Enterovirus D, US/KY/14-18953, RD
Outline: as §2

Vero 76 [12] = assay: (§4) Cytotoxicity against monkey Vero 76 cells by neutral red uptake assay; assay type: cell-based; details: chlorocebus sabaeus, vero 76
RD [13] = assay: Cytotoxicity against human RD cells by neutral red uptake assay; assay type: cell-based
Coxsackievirus [14] = assay: Antiviral activity against Coxsackie virus B3 HA 201 933 infected in Vero 76 cells assessed as reduction in virus yield by visual inspection method; assay type: functional, organism-based; details: B3 HA 201 933, Vero 76
Outline: as §2

Coxsackievirus [15] = assay: Antiviral activity against Coxsackie virus B3 HA 201 933 infected in Vero 76 cells assessed as reduction in virus-induced cytopathic effect by neutral red uptake assay; assay type: functional, organism-based; details: B3 HA 201 933, Vero 76
Outline: as §2

Poliovirus 1 [16] = assay: Antiviral activity against Poliovirus 1 Mahoney infected in monkey Vero 76 cells assessed as reduction in virus-induced cytopathic effect by neutral red uptake assay; assay type: functional, organism-based; details: Enterovirus C
Outline: as §2

Poliovirus 1 [17] = assay: Antiviral activity against Poliovirus 1 Mahoney infected in monkey Vero 76 cells assessed as reduction in virus yield by visual inspection method; assay type: functional, organism-based; details: Enterovirus C
Outline: as §2

Tacaribe virus = assay: Antiviral activity against Tacaribe virus; assay type: functional, organism-based; details: Mammarenavirus tacaribeense
[18] = as §3; assay type: cell-based; details: chlorocebus sabaeus, Vero 76 cells
[19] = as §4; assay type: cell-based; details: chlorocebus sabaeus, Vero 76 cells
[20] = Inhibition of capsid protein VP1 in Enterovirus 71; design: species or system Enterovirus A71
Enterovirus A71 [21] = assay: Antiviral activity against Enterovirus 71; assay type: functional, organism-based; details: Enterovirus A
[22] = target: 5-hydroxytryptamine receptor 2B (Homo sapiens, UniProt P41595); assay: Binding affinity to 5HT2B (unknown origin)
[23] = Selectivity index, ratio of CC50 for monkey Vero 76 cells to EC50 for Poliovirus 1 Mahoney; assay type: toxicity; details: read-out: Ratio CC50/EC50
Outline: as §1

[24] = Selectivity index, ratio for CC50 of monkey Vero 76 cells to EC50 for Coxsackie virus B3 HA 201 933 by visual inspection method; assay type: toxicity; details: read-out: Ratio CC50/EC50
Outline: as §1

[25] = Selectivity index, ratio of CC50 for monkey Vero 76 cells to EC50 for Poliovirus 1 Mahoney by neutral red uptake assay; assay type: toxicity; details: read-out: Ratio CC50/EC50
Outline: as §1

[26] = Selectivity index, ratio for CC50 of monkey Vero 76 cells to EC50 for Coxsackie virus B3 HA 201 933 by neutral red uptake assay; assay type: toxicity; details: read-out: Ratio CC50/EC50
Outline: as §1

Chain of 5-hydroxytryptamine receptor 2B (P41595 whole entry): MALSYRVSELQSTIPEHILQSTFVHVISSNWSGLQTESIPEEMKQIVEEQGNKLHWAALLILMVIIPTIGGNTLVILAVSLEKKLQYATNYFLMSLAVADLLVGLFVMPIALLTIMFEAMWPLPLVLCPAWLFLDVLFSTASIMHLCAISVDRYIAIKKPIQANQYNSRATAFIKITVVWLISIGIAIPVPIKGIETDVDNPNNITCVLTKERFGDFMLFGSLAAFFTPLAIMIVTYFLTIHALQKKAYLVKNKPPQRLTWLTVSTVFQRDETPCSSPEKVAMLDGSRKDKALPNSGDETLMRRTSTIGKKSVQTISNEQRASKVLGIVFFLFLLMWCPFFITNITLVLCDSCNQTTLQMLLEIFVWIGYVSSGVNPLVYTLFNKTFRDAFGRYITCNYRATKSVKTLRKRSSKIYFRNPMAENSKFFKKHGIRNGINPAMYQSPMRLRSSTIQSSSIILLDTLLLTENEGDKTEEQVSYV

Compound | EC50 (Enterovirus A71 [1]) | CC50 (RD [2]) | selectivity ratio (in vitro [3]) | selectivity ratio [4] | selectivity ratio (in vitro [5]) | CC50 (Vero 76 [8]) | EC50 (Enterovirus A71 [10]) | EC50 (enterovirus D68 [11]) | CC50 (Vero 76 [12]) | CC50 (RD [13]) | further results
O[C@@H]1[C@H](O)[C@@H]2C[C@@H]2[C@H]1n1cnc2c(NC(C3CC3)C3CC3)nc(Cl)nc21 | 3.4 µM | 41 µM | > 28 | 4.4 | 10 | > 100 µM | 3.6 µM | 9.3 µM | 34 µM | 41 µM | selectivity ratio ([6]; read-out: Ratio): 2.7; EC90 (enterovirus D68 [7]): 15 µM; Activity [9]: inactive
CC(C)[C@@H](Nc1nc(Cl)nc2c1ncn2[C@H]1[C@H](O)[C@H](O)[C@]2(CO)C[C@H]12)C1CC1 | 9.1 µM | > 100 µM | – | – | – | 24 µM | – | 32 µM | 24 µM | > 100 µM | EC50 (Coxsackievirus [14]): 16 µM; EC50 (Coxsackievirus [15]): 16 µM; EC50 (Poliovirus 1 [16]): 27 µM; EC50 (enterovirus D68 [7]): 32 µM; EC90 (Enterovirus A71 [10]; Tainin/4643/98, Vero 76, time 72 hrs): 7.7 µM; EC50 (Poliovirus 1 [17]): 28 µM
OC[C@@]12C[C@@H]1[C@@H](n1cnc3c(NC(C4CC4)C4CC4)nc(Cl)nc31)[C@H](O)[C@@H]2O | – | – | – | – | – | > 100 µM | – | – | 68 µM | – | Activity (Tacaribe virus): inactive
OC[C@@]12C[C@@H]1[C@@H](n1ccc3c(NC(C4CCC4)C4CCC4)nc(Cl)nc31)[C@H](O)[C@@H]2O | – | – | > 3.1 | – | 3.6 | – | 32 µM | – | – | – | CC50 [18]: > 100 µM; CC50 [19]: 86 µM
CCn1nnc(-c2ccc(OCCC(C)CCN3CCN(c4ccncc4)C3=O)cc2)n1 (stereo not drawn) | – | – | – | – | – | – | – | – | – | – | IC50 [20]: 0.0008 µM
OC[C@H]1O[C@@H](n2cnc3c(NCc4cccc(C(F)(F)F)c4)ncnc32)[C@H](O)[C@@H]1O | – | – | – | – | – | – | – | – | – | – | EC50 (Enterovirus A71 [21]): 0.068 µM
CC(C)[C@@H](Nc1nc(Cl)nc2c1ncn2[C@H]1[C@H](O)[C@H](O)[C@]2(CF)C[C@H]12)C1CC1 | 3 µM | 42 µM | 10 | 2.6 | 11 | 36 µM | – | 16 µM | 33 µM | 42 µM | Ki [22]: 0.934 µM; selectivity ratio ([6]; read-out: Ratio): 5.4; EC90 (enterovirus D68 [7]): 7.7 µM
CC(C)[C@@H](Nc1nc(I)nc2c1ncn2[C@H]1[C@H](O)[C@H](O)[C@]2(CO)C[C@H]12)C1CC1 | 20 µM | – | 5.6 | – | 2.3 | 100 µM | 18 µM | – | 46 µM | – | Ki [22]: 0.17 µM
CC(C)S(=O)(=O)n1c(N)nc2ccc(/C(=N/O)c3ccccc3)cc21 [ENVIROXIME] | – | 4.2 µM | – | 47 | – | – | – | 0.032 µM | – | 1.5 µM | EC50 (Coxsackievirus [14]): < 0.01 µM; selectivity ratio [23]: > 670; selectivity ratio [24]: > 1000; EC50 (Coxsackievirus [15]): < 0.01 µM; selectivity ratio ([6]; read-out: Ratio CC50/EC50): 130; selectivity ratio [25]: > 490; EC50 (Poliovirus 1 [16]): < 0.01 µM; EC50 (enterovirus D68 [7]): 0.032 µM; selectivity ratio [26]: > 450; EC50 (Poliovirus 1 [17]): 0.015 µM

Reference: ChEMBL document CHEMBL4699557, “Structure activity relationship of novel antiviral nucleosides against Enterovirus A71” (Bioorg Med Chem Lett, 2020)
